PMC5696082 (Analytical biochemistry, 2017)
Each block holds one molecule with its values, some of them ahead of it.

Experiments:
[1] = Background hydrolysis of substrates in phosphate buffer; format: physicochemical; details: phosphate buffer 100 mM, pH 8, 0.1 mg/mL BSA
[2] = Fluorophore characterization; format: physicochemical; details: for Maximum λemm / Maximum λexc / Relative Fluorescence Intensity: 37°C, phosphate buffer 100 mM pH 8, 0.1 mg/mL BSA, 1% DMSO
Procedure, shortened: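 Fluorophores dissolved in 100 mM phosphate buffer, pH 8, 0.1 mg/mL BSA, 1% DMSO, at 37°C. Excitation and emission maxima found by scanning fluorescence intensity at 2 nm steps on a plate spectrophotometer. Relative intensity expressed as RFU per nmol.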

AADAC = target: T1, AADAC (Homo sapiens, UniProt P22760); test: Potency of esterase inhibitors, AADAC; format: biochemical
T1 sequence (P22760 1-399): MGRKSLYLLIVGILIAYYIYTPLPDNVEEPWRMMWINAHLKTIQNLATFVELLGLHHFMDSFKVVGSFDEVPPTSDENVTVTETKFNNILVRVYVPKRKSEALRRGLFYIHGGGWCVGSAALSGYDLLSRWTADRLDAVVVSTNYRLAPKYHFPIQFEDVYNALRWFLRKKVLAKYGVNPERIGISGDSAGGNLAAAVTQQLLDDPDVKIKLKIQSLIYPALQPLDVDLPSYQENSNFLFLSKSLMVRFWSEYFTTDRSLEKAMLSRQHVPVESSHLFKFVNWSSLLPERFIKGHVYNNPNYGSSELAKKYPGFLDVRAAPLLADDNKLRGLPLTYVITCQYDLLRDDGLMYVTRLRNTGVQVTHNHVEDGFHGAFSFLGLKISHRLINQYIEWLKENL

PON1 = PON1 (Homo sapiens, UniProt P27169); test: Potency of esterase inhibitors, PON1; format: biochemical
Procedure, shortened: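 PON1 used as crude lysate of baculovirus-infected insect cells in PBS. Added to 2-fold serial inhibitor dilutions (top concentration at most 100 µM) and preincubated 5 min. Cyanohydrin ester substrate then added to 50 µM final, DMSO ≤2%, in 100 mM phosphate pH 8, 0.1 mg/mL BSA, 37°C. Fluorescence (ex 330/em 465 nm) read kinetically for 10 min. IC50 from linear regression of log[inhibitor] against % remaining activity; triplicates, single experiment.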

FAAH = target: T2, FAAH (Homo sapiens, UniProt O00519); test: Potency of esterase inhibitors, FAAH; format: biochemical
T2 sequence (O00519 1-579): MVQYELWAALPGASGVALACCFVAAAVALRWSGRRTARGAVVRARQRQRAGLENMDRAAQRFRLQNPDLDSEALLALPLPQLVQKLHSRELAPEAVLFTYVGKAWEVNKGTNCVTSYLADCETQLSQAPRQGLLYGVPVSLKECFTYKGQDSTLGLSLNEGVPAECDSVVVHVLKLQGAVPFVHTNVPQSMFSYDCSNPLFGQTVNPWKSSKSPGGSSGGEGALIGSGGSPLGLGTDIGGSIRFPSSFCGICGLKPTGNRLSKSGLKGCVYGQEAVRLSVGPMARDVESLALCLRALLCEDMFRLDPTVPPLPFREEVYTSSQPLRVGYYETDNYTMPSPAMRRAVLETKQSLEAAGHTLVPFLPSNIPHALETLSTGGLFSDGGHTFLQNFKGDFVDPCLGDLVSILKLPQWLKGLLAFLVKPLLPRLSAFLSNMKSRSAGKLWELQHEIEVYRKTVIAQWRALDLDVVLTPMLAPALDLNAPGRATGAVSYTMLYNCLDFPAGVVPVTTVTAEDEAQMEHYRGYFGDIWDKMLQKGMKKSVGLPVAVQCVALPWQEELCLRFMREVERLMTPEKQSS

hCE3 = target: T3, hCE3 (Homo sapiens, UniProt Q6UWW8); test: Potency of esterase inhibitors, hCE3; format: biochemical
T3 sequence (Q6UWW8 27-571): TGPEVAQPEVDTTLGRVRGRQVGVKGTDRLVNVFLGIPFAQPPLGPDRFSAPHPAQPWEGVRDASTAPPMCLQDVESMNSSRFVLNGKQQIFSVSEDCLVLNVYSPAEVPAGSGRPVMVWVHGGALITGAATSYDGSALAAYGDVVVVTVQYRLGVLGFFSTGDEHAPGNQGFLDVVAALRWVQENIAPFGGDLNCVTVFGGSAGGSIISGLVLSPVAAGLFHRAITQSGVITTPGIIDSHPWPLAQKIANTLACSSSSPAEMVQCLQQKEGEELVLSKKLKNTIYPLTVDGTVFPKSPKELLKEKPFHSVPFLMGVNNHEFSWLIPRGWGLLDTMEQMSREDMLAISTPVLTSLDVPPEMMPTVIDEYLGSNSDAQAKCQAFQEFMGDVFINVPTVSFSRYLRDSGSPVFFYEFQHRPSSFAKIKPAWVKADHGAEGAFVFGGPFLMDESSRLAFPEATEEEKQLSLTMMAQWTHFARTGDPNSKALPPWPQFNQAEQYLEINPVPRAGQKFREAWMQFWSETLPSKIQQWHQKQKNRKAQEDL

Kinetic properties [3] = substrate: COc1ccc2cc(C(C#N)OC(C)=O)ccc2c1; test: Kinetic properties; format: biochemical, human; details: 37°C, pH 8
Kinetic properties [4] = substrate: CCCCC(C)CCC(=O)Nc1ccc(OC)nc1C; test: Kinetic properties; format: biochemical, human; details: 37°C, pH 8
[5] = other: hCE2, 6 substrate concentrations 3.13-100 µM
[6] = other: hCE1, 6 substrate concentrations 3.13-100 µM

Chain of PON1 (P27169 whole entry, species assumed): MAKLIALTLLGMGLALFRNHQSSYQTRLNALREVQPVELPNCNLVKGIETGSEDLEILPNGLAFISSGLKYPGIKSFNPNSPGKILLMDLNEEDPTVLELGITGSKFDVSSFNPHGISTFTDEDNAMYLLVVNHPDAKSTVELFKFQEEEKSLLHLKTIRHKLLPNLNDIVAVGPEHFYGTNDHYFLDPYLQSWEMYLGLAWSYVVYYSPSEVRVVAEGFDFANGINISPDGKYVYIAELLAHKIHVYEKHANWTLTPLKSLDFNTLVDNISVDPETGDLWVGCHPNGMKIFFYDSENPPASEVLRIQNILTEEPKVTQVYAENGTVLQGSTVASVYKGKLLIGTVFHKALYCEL

Rate of background hydrolysis [1]: 610 pmol/min
Molecule: CC(=O)Oc1ccc([N+](=O)[O-])cc1 [4-NPA, 4-nitrophenyl acetate]

Fluorescence, fold less than I [2]: 4 fold
Maximum λemm [2]: 364 nm
Maximum λexc [2]: 292 nm
Relative Fluorescence Intensity [2]: 1,100 RFU/nmol
Molecule: COc1nc(C)ccc1N [V, 2-methyl-5-amino-6-methoxypyridine]

Maximum λemm [2]: 462 nm
Maximum λexc [2]: 320 nm
Relative Fluorescence Intensity [2]: 2,600 RFU/nmol
Molecule: COc1ccc2cc(C=O)ccc2c1 [VI, 6-methoxynaphthaldehyde]

Continued, molecule first:

Molecule: COc1ccc(N)c(C)n1 [I, 2-methoxy-5-amino-6-methylpyridine]
Maximum λemm [2]: 394 nm
Maximum λexc [2]: 304 nm
Relative Fluorescence Intensity [2]: 4,400 RFU/nmol

Molecule: COc1ccc(N)cn1 [II, 2-methoxy-5-aminopyridine]
Maximum λemm [2]: 398 nm
Maximum λexc [2]: 304 nm
Relative Fluorescence Intensity [2]: 3,100 RFU/nmol

Molecule: CN(C)C(=O)C(CCN1CCC(O)(c2ccc(Cl)cc2)CC1)(c1ccccc1)c1ccccc1 [Loperamide]
IC50 (AADAC): 23 µM
IC50 (PON1): > 100 µM
IC50 (FAAH): > 100 µM
IC50 (hCE3): > 100 µM

B1: hCE2 (Homo sapiens) (protein)
chain: QDSASPIRTTHTGQVLGSLVHVKGANAGVQTFLGIPFAKPPLGPLRFAPPEPPESWSGVRDGTTHPAMCLQDLTAVESEFLSQFNMTFPSDSMSEDCLYLSIYTPAHSHEGSNLPVMVWIHGGALVFGMASLYDGSMLAALENVVVVIIQYRLGVLGFFSTGDKHATGNWGYLDQVAALRWVQQNIAHFGGNPDRVTIFGESAGGTSVSSLVVSPISQGLFHGAIMESGVALLPGLIASSADVISTVVANLSACDQVDSEALVGCLRGKSKEEILAINKPFKMIPGVVDGVFLPRHPQELLASADFQPVPSIVGVNNNEFGWLIPKVMRIYDTQKEMDREASQAALQKMLTLLMLPPTFGDLLREEYIGDNGDPQTLQAQFQEMMADSMFVIPALQVAHFQCSRAPVYFYEFQHQPSWLKNIRPPHMKADHGDELPFVFRSFFGGNYIKFTEEEEQLSRKMMKYWANFARNGNPNGEGLPHWPLFDQEEQYLQLNLQPAVGRALKAHRLQFWKKALPQKIQELEEPEERHTEL
Vmax (Kinetic properties [3]; [5]): 9.6 µmol/min/mg
Vmax/Km (Kinetic properties [3]; [5]): 1.2e+06 µL/min/mg
Vmax (Kinetic properties [4]; [5]): 0.004 µmol/min/mg
Vmax/Km (Kinetic properties [4]; [5]): 450 µL/min/mg

B2: hCE1 (Homo sapiens) (protein)
chain: GHPSSPPVVDTVHGKVLGKFVSLEGFAQPVAIFLGIPFAKPPLGPLRFTPPQPAEPWSFVKNATSYPPMCTQDPKAGQLLSELFTNRKENIPLKLSEDCLYLNIYTPADLTKKNRLPVMVWIHGGGLMVGAASTYDGLALAAHENVVVVTIQYRLGIWGFFSTGDEHSRGNWGHLDQVAALRWVQDNIASFGGNPGSVTIFGESAGGESVSVLVLSPLAKNLFHRAISESGVALTSVLVKKGDVKPLAEQIAITAGCKTTTSAVMVHCLRQKTEEELLETTLKMKFLSLDLQGDPRESQPLLGTVIDGMLLLKTPEELQAERNFHTVPYMVGINKQEFGWLIPMQLMSYPLSEGQLDQKTAMSLLWKSYPLVCIAKELIPEATEKYLGGTDDTVKKKDLFLDLIADVMFGVPSVIVARNHRDAGAPTYMYEFQYRPSFSSDMKPKTVIGDHGDELFSVFGAPFLKEGASEEEIRLSKMVMKFWANFARNGNPNGEGLPHWPEYNQKEGYLQIGANTQAAQKLKDKEVAFWTNLFAKKAVEKPPQTEHIEL
Vmax (Kinetic properties [3]; [6]): 1.4 µmol/min/mg
Vmax/Km (Kinetic properties [3]; [6]): 280000 µL/min/mg
Vmax (Kinetic properties [4]; [6]): 0.48 µmol/min/mg
Vmax/Km (Kinetic properties [4]; [6]): 17000 µL/min/mg
